Experiment [1] addresses Sigma non-opioid intracellular receptor 1 (Rattus norvegicus, UniProt Q9R0C9). Briefly: Displacement of (-)-[3H]pentazocine from sigma 1 receptor in rat brain membrane after 120 mins. The class given is cell membranes.
The species entered for the next experiment is Rattus norvegicus. As to the kind of experiment: Selectivity ratio of Ki for sigma 1 receptor in rat brain membrane to sigma 2 receptor in rat brain membrane. The format is cell membranes.
Experiment [2] is described as follows: Displacement of [3H]di-o-tolylguanidine from sigma 2 receptor in rat brain membrane after 120 mins. The class given is cell membranes. A digest of the protocol: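 Rat whole-brain homogenate without cerebellum (400–500 μg) incubated with 3 nM [3H]DTG plus 300 nM (+)-pentazocine to mask sigma-1 sites. Filtration through PEI-soaked glass fiber, scintillation counting, run in duplicate. Ki by Cheng-Prusoff.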
A general note: Loss of bound radioactivity is the signal in a displacement assay; it reports binding, not function.

The nature of experiment [3]: Binding affinity to sigma 2 receptor. A digest of the protocol: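 Rat whole-brain homogenate without cerebellum (400–500 μg) incubated with 3 nM [3H]DTG plus 300 nM (+)-pentazocine to mask sigma-1 sites. […] Filtration through PEI-soaked glass fiber, scintillation counting, run in duplicate. Ki by Cheng-Prusoff.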

This is an account of results in ChEMBL document CHEMBL1828538, “Synthesis and pharmacological evaluation of indole-based sigma receptor ligands” (Eur J Med Chem, 2011).

Sequence of Sigma non-opioid intracellular receptor 1 (Q9R0C9 whole entry): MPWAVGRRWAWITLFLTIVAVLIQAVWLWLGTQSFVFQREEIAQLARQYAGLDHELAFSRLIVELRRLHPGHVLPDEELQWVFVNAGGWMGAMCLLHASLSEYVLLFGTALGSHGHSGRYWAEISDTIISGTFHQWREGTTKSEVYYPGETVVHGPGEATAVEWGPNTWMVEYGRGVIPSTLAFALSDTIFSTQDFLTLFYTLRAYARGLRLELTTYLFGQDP

Consider `COc1cc2c(cc1OC)CN(CCCCn1cc(-c3ccoc3)c3ccccc31)CC2`, for which the inhibition constant Ki amounted to 614 nM in experiment [1] and 12 nM in experiment [2]. Moreover, the Ratio Ki in the experiment listed under Rattus norvegicus was 51.1.

For `COc1cc2c(cc1OC)CN(CCCCn1cc(-c3ccccc3)c3ccccc31)CC2`, the values for the inhibition constant Ki in experiment [1] and in experiment [2] were 714 nM and 46.3 nM, respectively. The Ratio Ki in the experiment filed under Rattus norvegicus came out at 15.4.

For `CC(=O)c1ccc2c(ccn2CCCCN2CCN(C3CCCCC3)CC2)c1`, the values for the Ki in experiment [1] and in experiment [2] were 5.33 nM and 2.31 nM, respectively. Besides, in the experiment listed under Rattus norvegicus, the Ratio Ki was 2.3.

For the compound `Fc1ccc(N2CCN(CCCCn3cc(-c4ccccc4)c4ccccc43)CC2)cc1`, the figures for the Ki in experiment [1] and in experiment [2] were 222 nM and 9.96 nM, respectively. Moreover, in the experiment filed under Rattus norvegicus, the Ratio Ki stood at 22.3.

For the compound `c1ccc(-c2cn(CCCCN3CCN(C4CCCCC4)CC3)c3ccccc23)cc1`, the Ki in experiment [1] was 92.4 nM; in experiment [2], 12.3 nM. Also, the Ratio Ki in the experiment filed under Rattus norvegicus came out at 7.5.

Turning to `CC(=O)c1ccc2c(ccn2CCCCN2CCN(c3ccc(F)cc3)CC2)c1`, the inhibition constant (Ki) in experiment [1] was 2.13 nM; in experiment [2], 3.3 nM. Besides, the Ratio Ki in the experiment listed under Rattus norvegicus amounted to 0.6.

With `COc1cc2c(cc1OC)CN(CCCCn1ccc3cc(C(C)=O)ccc31)CC2`, the Ki is 14.6 nM in experiment [1] and 1.42 nM in experiment [2]. In addition, the Ratio Ki in the experiment listed under Rattus norvegicus was 10.2.

For the compound `COc1cc2c(cc1OC)CN(CCCCNC(=O)c1cc(Br)cc(OC)c1OC)CC2`, in experiment [3], the Ki is 8.2 nM.

Take `Fc1ccc(N2CCN(CCCCn3ccc4ccccc43)CC2)cc1`: the affinity in experiment [1] corresponds to a Ki of 71.5 nM. Also, the Ratio Ki in the experiment listed under Rattus norvegicus was 5.4.

On to `Fc1ccc(N2CCN(CCCCn3cc(-c4ccoc4)c4ccccc43)CC2)cc1`, for which the Ki in experiment [1] was 279 nM; in experiment [2] it was 157 nM. Moreover, in the experiment listed under Rattus norvegicus, the Ratio Ki is 1.8.

Regarding `COc1cc2c(cc1OC)CN(CCCCn1ccc3ccccc31)CC2`, the Ki in experiment [1] was 141 nM.

For `Fc1ccc(-c2cn(CCCCN3CCN(C4CCCCC4)CC3)c3ccccc23)cc1`, the Ratio Ki in the experiment filed under Rattus norvegicus turned out to be 4.

On to `c1ccc2c(c1)c(-c1ccoc1)cn2CCCCN1CCN(C2CCCCC2)CC1`, for which the values for the inhibition constant Ki in experiment [1] and in experiment [2] were 34.5 nM and 10.1 nM, respectively. Further, the Ratio Ki in the experiment listed under Rattus norvegicus worked out at 3.4.

For orientation: Ki means a dissociation constant, usually derived from enzyme kinetics or from competition with a known ligand. A low value points to tighter binding.
